Active and inactive are the calls of the source. The calls are words filed in the database; no cut-off is given here.
Columns and labels:
Hepatitis C virus [1] = assay: Antiviral activity against HCV infected in human HuH7 cells assessed as inhibition of viral replication at 10 uM by RT-PCR analysis; assay type: functional, Hepacivirus hominis; details: Huh-7
In short: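 Huh7 cells carrying a subgenomic HCV replicon, with compounds tested at 10 μM. HCV RNA and ribosomal RNA were extracted and amplified together, so cytotoxicity was read at the same time as replicon inhibition.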

[2] = biological target: T1, Adenosine deaminase (Homo sapiens) (UniProt P00813); assay: Activity at adenosine deaminase assessed as nitrogen to oxygen transformation
T1 sequence (whole entry): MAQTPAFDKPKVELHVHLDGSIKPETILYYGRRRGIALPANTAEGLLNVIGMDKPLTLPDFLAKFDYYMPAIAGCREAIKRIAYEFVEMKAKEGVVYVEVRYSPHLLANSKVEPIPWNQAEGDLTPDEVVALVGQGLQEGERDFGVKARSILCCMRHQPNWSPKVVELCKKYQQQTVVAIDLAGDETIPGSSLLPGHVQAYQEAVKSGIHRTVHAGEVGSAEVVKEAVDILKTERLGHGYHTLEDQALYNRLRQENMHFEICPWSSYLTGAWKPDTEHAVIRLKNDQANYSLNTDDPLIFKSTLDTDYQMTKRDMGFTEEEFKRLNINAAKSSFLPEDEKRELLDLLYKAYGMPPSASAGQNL

[3] = Cytotoxicity against african green monkey Vero after 5 days; assay type: cell-based; details: chlorocebus sabaeus, Vero cells
[4] = tested on: Human immunodeficiency virus 1; assay: Antiviral activity against HIV1 LAI infected in human peripheral blood mononuclear cells assessed as inhibition of viral replication after 5 days by quantitative RT-PCR analysis; assay type: functional, organism-based; details: Human immunodeficiency virus 1, LAI, 120 h
In short: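 Primary human PBM cells were infected with HIV-1 LAI, and AZT was run as the positive standard.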

[5] = (§1) Cytotoxicity against human CEM after 5 days; assay type: cell-based, CCRF-CEM; details: CEM cells (CCRF-CEM)
[6] = Cytotoxicity against human PBMC after 5 days; assay type: cell-based
Huh-7 = assay: Cytotoxicity against human HuH7 cells assessed as rRNA level at 10 uM; assay type: cell-based; details: huh-7, 10 µM
In short: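 Huh7 cells carrying a subgenomic HCV replicon were given compound at 10 μM. Cytotoxicity was measured alongside anti-HCV activity by extracting and amplifying ribosomal RNA together with HCV RNA.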

[7] = Chemical stability of the compound in phosphate buffer at pH 7.4 assessed as formation of complex mixture product after 3 days; assay type: physicochemical; details: pH 7.4, 72 h
Hepatitis C virus [8] = assay: Antiviral activity against HCV infected in human HuH7 cells assessed as inhibition of viral replication by RT-PCR analysis; assay type: functional, organism-based, Hepacivirus hominis; details: Huh-7
In short: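 Subgenomic HCV replicon system in Huh7 cells. HCV RNA and ribosomal RNA were both extracted and amplified, with the rRNA signal giving cytotoxicity at the same time as antiviral activity.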

[9] = biological target: T1, Adenosine deaminase (Homo sapiens); assay: Activity at adenosine deaminase
In short: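 ADA inhibition assay: 140 μM adenosine (final) with 0.01 units adenosine deaminase in 50 mM potassium phosphate, pH 7.4; compounds at 10 μM. Absorbance at 265 nm followed over four minutes. Inhibition judged from the change in slope relative to no-compound control, with a slope nearing zero indicating inhibition.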

CCRF-CEM = assay: as §1; assay type: cell-based; details: ccrf-cem, 120 h

SMILES	inhibition at 10 µM (Hepatitis C virus [1]) [%]	Activity [2]	CC50 at 120 h [3] [µM]	EC50 [4] [µM]	EC90 [4] [µM]	CC50 at 120 h [5] [µM]	CC50 at 120 h [6] [µM]	Activity (Huh-7) [%]	Stability [7]	EC50 (Hepatitis C virus [8]) [µM]	Activity [9]	CC50 (CCRF-CEM) [µM]
C[C@@]1(O)[C@H](O)[C@@H](CO)O[C@H]1n1cnc2c(N)n[nH]c(=O)c21	0	inactive	> 100	> 100	> 100	> 100	> 100	0	–	–	–	–
C[C@@]1(O)[C@H](O)[C@@H](CO)O[C@H]1n1cnc2c(N)nc(-n3cc([Si](C)(C)C)nn3)nc21	0	–	> 100	> 100	> 100	> 100	> 100	0	–	–	–	–
CCOC(=O)[C@H](C)NP(=O)(OC[C@H]1O[C@@H](n2cnc3c(C)nc(N)nc32)[C@](C)(O)[C@@H]1O)Oc1ccccc1 (some centres undefined)	0	–	> 100	68	> 100	> 100	> 100	0	–	–	–	–
C[C@@]1(O)[C@H](O)[C@@H](CO)O[C@H]1n1cnc2c(N)nc(Cl)nc21	0	–	> 100	> 100	> 100	> 100	> 100	5.8	–	–	–	–
C[C@@]1(O)[C@H](O)[C@@H](CO)O[C@H]1n1cnc2c(N)nc(NN)nc21	85	–	> 100	> 100	> 100	> 100	> 100	7	Unstable	6	–	–
CCOC(=O)[C@H](C)NP(=O)(OC[C@H]1O[C@@H](n2cnc3c(N)nc(NN)nc32)[C@](C)(O)[C@@H]1O)Oc1ccccc1 (some centres undefined)	–	–	–	–	–	–	–	–	–	0.9	–	–
COc1nc(Cl)nc2c1ncn2[C@@H]1O[C@H](CO)[C@@H](O)[C@@]1(C)O	14	–	> 100	> 100	> 100	> 100	> 100	9.8	–	–	–	–
CCOP(=O)(OCC)c1nc(N)nc2c1ncn2[C@@H]1O[C@H](CO)[C@@H](O)[C@@]1(C)O	19	inactive	> 100	> 100	> 100	> 100	> 100	15	–	–	–	–
C[C@@]1(O)[C@H](O)[C@@H](CO)O[C@H]1n1cnc2c(N)nc(-n3ccnn3)nc21	0	inactive	> 100	> 100	> 100	> 100	> 100	0	–	–	Active	–
C[C@@]1(O)[C@H](O)[C@@H](CO)O[C@H]1n1cnc2c1nc(N)n1nc(-c3ccco3)nc21	0	–	> 100	> 100	> 100	> 100	> 100	0	–	–	–	–
C[C@@]1(O)[C@H](O)[C@@H](CO)O[C@H]1n1cnc(C(=O)NN)c1/C(N)=N/N	0	–	> 100	> 100	> 100	> 100	> 100	9	–	–	–	–
C[C@@]1(O)[C@H](O)[C@@H](CO)O[C@H]1n1cnc2c(N)nc(N=[N+]=[N-])nc21	5.2	–	> 100	> 100	> 100	> 100	> 100	0	–	–	–	–
Cc1nc(N)nc2c1ncn2[C@@H]1O[C@H](CO)[C@@H](O)[C@@]1(C)O	0	–	> 100	70	> 100	13	> 100	0	–	–	–	–
C[C@@]1(O)[C@H](O)[C@@H](CO)O[C@H]1n1cnc2c(=N)n(N)[nH]c(=O)c21	0	–	> 100	> 100	> 100	> 100	> 100	0	–	–	–	–
C[C@@]1(OC(=O)c2ccccc2)[C@H](OC(=O)c2ccccc2)[C@@H](COC(=O)c2ccccc2)O[C@H]1n1cnc2c(Cl)nc(NO)nc21	100	–	> 100	17	65	–	43	100	–	–	–	7.3
C[C@@]1(OC(=O)c2ccccc2)[C@H](OC(=O)c2ccccc2)[C@@H](COC(=O)c2ccccc2)O[C@H]1n1cnc2c(N)nc(NO)nc21	66	–	42	8.7	42	27	> 100	76	–	–	–	–
Cc1nc2c3ncn([C@@H]4O[C@H](CO)[C@@H](O)[C@@]4(C)O)c3nc(N)n2n1	0	–	> 100	> 100	> 100	> 100	> 100	0	–	–	–	–
CCOP(=O)(O)c1nc(N)nc2c1ncn2[C@@H]1O[C@H](CO)[C@@H](O)[C@@]1(C)O	19	inactive	> 100	> 100	> 100	> 100	> 100	15	–	–	–	–
C[C@@]1(O)[C@H](O)[C@@H](CO)O[C@H]1n1cnc2c(=O)[nH]nc(N)c21	0	–	> 100	> 100	> 100	> 100	> 100	0	–	–	–	–

From ChEMBL document CHEMBL1909609, “Synthesis of purine modified 2'-C-methyl nucleosides as potential anti-HCV agents” (Bioorg Med Chem Lett, 2011)
